The text below walks through data of PubChem BioAssay.

Calls of active or inactive are those of the source.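 Rule for the calls, unless noted: active = fluorescence slope higher than the sample average by over 3 SD (cut at about -0.22 in these data, passing the limit was not always enough); inactive = the rest.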

A short description of test [1]: inhibitors of TNFa-induced NFkB p65 translocation, primary screen, imaging, HUVEC, MLSMR starter and 10KST1 sets (AID 438;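 active = inhibition above 20% together with a positive visual image hit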;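 note: compound added about 3h40 before a 20 min TNFalpha stimulation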;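 for inhibition: signal is the nuclear over cytoplasmic p65 intensity ratio per well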). The settings on record: HUVEC TNFa-induced p65 nuclear translocation; cell count: measured here: nuclei count (cytotoxicity indicator), at 2.08 µM; inhibition: at 2 µM, stronger effect = higher value, 0% TNFa-plus-vehicle, 100% no-TNFa wells.
Test [2] is described as follows: reduction of polyQ htt aggregates in cells – imaging, exon1htt(103Q)mCFP cells, high-content imaging, primary screen (AID 483;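 active = visual image review flags a hit and inhibition of aggregation exceeds 20%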;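 note: compound exposure lasted 3 days before fixation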;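 for nuclei count: percent of the per-plate median nuclei count of sample wells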). Conditions: exon1htt(103Q)mCFP cell line, aggregate imaging, at 2 µM; inhibition of aggregation: stronger effect = higher value; nuclei count: measured here: cell count, toxicity.
A short description of test [3]: endothelial E-selectin expression blockers – imaging, HUVEC, immunofluorescence, MLSMR starter and 10KST1 sets, primary screen (AID 487;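 active = visually confirmed hit in the image check and inhibition above 20%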;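 for inhibition: signal is fraction of cell area covered by stained E-selectin grains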;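 for nuclei count: 100% = median nuclei count of all wells on the same plate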). The settings on record: HUVEC TNFalpha-induced E-selectin immunofluorescence imaging, at 2 µM; inhibition: stronger effect = higher value; nuclei count: measured here: cell number, toxicity.
The target in test [4] is Voltage-gated potassium channel subunit beta-2 (Rattus norvegicus) (UniProt P62483). The test can be described thus: inhibitors of rat Kvbeta2 reductase activity – biochemical, NADPH fluorescence, primary screen (AID 622).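 Note: slope of raw intensity against log time taken from 70 to 1610 s.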 Conditions: recombinant KvBeta, 4-cyanobenzaldehyde reduction, at 10 µM, stronger effect = higher value.
Test [5] shares this target. The test can be described thus: enhancers of rat Kvbeta2 NADPH turnover – biochemical, NADPH fluorescence, primary screen (AID 623;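 active = NADPH fluorescence slope more negative than the mean of all samples by about 3 SD, 99.7% confidence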;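 note: fluorescence intensity change per second fitted from 20 to 320 s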). The settings on record: Recombinant KvBeta, NADPH fluorescence decrease slope, 10 min; at 10 µM; stronger effect = lower value.
Test [6] deals with Alpha-2C adrenergic receptor (Homo sapiens) (UniProt P18825). Put plainly: compounds altering alpha2C-coupled GIRK flux – cell-based, HEK293 alpha2C/GIRK1/2, thallium flux, primary screen (AID 624;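 active = fluorescence slope after compound addition differing from the mean of all screened samples at 99.7% confidence, in either direction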;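 note: slope of fluorescence ratio to pre-addition baseline per second over 15 to 24 s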). The settings on record: thallium flux BTC fluorescence, at 10 µM, actives lie on both sides.
Test [7] in a line: inhibitors of larval lipid processing in zebrafish, primary screen, whole organism, PED6 fluorescence, gall bladder and intestine (AID 686;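 active = a full or partial loss of lipid-probe fluorescence in the fish gall bladder, intestine or both, judged by eye; inactive = no fluorescence loss, or compound toxic to the fish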;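 note: larvae 5 to 7 days old with five fish per well; signal comes from phospholipase A2 cleavage of quenched PED6 carried via bile; overnight exposure to compound and PED6 before scoring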). Conditions: Zebrafish larvae PED6 lipid processing, fluorescence scoring; screened at 20 µM (by protocol). An outline of the steps:
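system = live zebrafish larvae aged 5-7 days, whole organism | probe or stimulus = ingested quenched lipid PED6 at 100 nM | doses = 20 µM single dose | timing = overnight exposure | detection = fluorescence microscopy with visual scoring of gall bladder and intestine | read-out = visual per-well fluorescence inhibition score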

Test [8] in a line: blockers of RIG-like receptor reporter activation – cell-based, Sendai virus stimulus, luciferase, 10K MLSCN set, TLR/RLR signaling modifier project, primary screen (AID 602276;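 active = inhibition at or above 50% at 10 µM; inactive = inhibition below 50%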;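 note: firefly luciferase from ISG56 promoter only with Renilla not read in this screen; 0% = Sendai virus plus DMSO and 100% = medium plus DMSO without virus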). The settings on record: HEK293 RL24 IRF3 luciferase reporter, at 10 µM, stronger effect = higher value. In general terms: Reporter assays use an easily measured gene product as a stand-in for the process of interest.

A short description of test [9]: TLR3 IRF3 reporter activation blockers – cell-based, poly I:C stimulus, luciferase, 10K MLSCN set, primary screen (AID 602277;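 active = inhibition of the reporter signal at or above 50%; inactive = inhibition below 50%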). The settings on record: HEK293-TLR3 RL24 IRF3 luciferase reporter, at 10 µM, stronger effect = higher value.

Voltage-gated potassium channel subunit beta-2 (Rattus norvegicus), sequence (P62483 whole entry, looked up): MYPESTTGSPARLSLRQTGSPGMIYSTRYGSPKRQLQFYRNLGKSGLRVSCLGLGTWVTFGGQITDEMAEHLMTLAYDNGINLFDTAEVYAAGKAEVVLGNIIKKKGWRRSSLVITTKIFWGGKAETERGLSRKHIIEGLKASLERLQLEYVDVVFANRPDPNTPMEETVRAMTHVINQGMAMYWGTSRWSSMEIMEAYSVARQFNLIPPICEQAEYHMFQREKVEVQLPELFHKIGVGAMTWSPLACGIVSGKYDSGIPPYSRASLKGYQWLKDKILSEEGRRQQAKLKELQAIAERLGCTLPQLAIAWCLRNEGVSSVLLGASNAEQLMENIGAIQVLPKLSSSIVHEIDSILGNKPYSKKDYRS
Alpha-2C adrenergic receptor (Homo sapiens), sequence (P18825 whole entry, looked up): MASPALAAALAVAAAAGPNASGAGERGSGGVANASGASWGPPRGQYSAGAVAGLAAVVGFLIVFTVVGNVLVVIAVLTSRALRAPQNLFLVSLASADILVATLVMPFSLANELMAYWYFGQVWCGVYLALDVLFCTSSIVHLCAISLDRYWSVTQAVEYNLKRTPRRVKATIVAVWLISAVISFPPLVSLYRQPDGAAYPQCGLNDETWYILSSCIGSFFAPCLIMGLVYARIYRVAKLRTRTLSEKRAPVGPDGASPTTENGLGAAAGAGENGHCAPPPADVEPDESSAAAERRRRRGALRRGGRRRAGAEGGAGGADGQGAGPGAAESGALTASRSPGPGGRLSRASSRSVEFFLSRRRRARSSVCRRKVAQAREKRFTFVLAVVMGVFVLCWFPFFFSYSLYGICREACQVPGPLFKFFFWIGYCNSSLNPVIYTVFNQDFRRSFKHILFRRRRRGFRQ

In general, inhibition refers to the relative decrease from the control value, in per cent. `COc1ccc(C2C(C(=O)c3sc(C)nc3C)=C(O)C(=O)N2CCN(C)C)cc1` (stereo unspecified): the cell count in [1] was found to be 560. Further, the inhibition in [1] was 13.4% (inactive); in test [3], -15.4% (inactive); in [8], 10.9% (inactive); in [9], 9.69% (inactive). Further, in [2], the inhibition of aggregation is 6.9% (inactive). Further, the nuclei count in test [2] turned out to be 110%; in test [3], 123%. The fluorescence slope in [4] was -0.335 (inactive). Moreover, in test [5], the NADPH fluorescence slope was -6.7e-05 (inactive). Also, the slope in test [6] is 0.00568 (inactive). In [7], the compound was called inactive.
Consider `COC(=O)C1=C(C)Nc2ncnn2C1c1ccco1` (stereo unspecified), for which the cell count in test [1] is 303. The inhibition in [1] is -4.2% (inactive); in test [3], 5.2% (inactive); in [8] it was 15.5% (inactive); in test [9], 16.5% (inactive). Further, the inhibition of aggregation in test [2] is -6.6% (inactive). Further, the nuclei count in test [2] is 100%; in [3], 93.9%. Further, in test [4], the fluorescence slope is -0.432 (inactive). In addition, the NADPH fluorescence slope in [5] is -6e-05 (inactive). Besides, the slope in test [6] is 0.00405 (inactive). Further, in [7], the compound was classed as inactive.
For the compound `Cc1cc(C)cc(NC(=O)CN(C)S(=O)(=O)c2cnc[nH]2)c1`, in [1], the cell count was 484. Further, the inhibition in test [1] is 8.7% (inactive); in [3] it was 0.4% (inactive); in [8], 1.14% (inactive); in test [9] it was 2.32% (inactive). Besides, in test [2], the inhibition of aggregation was -24% (inactive). Moreover, the nuclei count was 110% in [2] and 100% in [3]. In addition, the fluorescence slope in test [4] is -0.406 (inactive). In test [5], the NADPH fluorescence slope was -3.6e-05 (inactive). Further, the slope in test [6] was 0.00489 (inactive). Moreover, the compound was called inactive in test [7].
Take `Cc1ccc2nc3c(cc2c1)CN(Cc1ccco1)C(=NCC1CCCO1)S3` (stereo unspecified): in test [1], the cell count is 543. The inhibition in test [1] is 0.7% (inactive); in test [3], -2.1% (inactive); in [8], 13.9% (inactive); in test [9] it was 11.5% (inactive). Also, the inhibition of aggregation in test [2] is 28.7% (inactive). Also, the figures for the nuclei count in test [2] and in test [3] were 82.4% and 106%, respectively. Further, the fluorescence slope in test [4] was -0.372 (inactive). In test [5], the NADPH fluorescence slope was -6.6e-05 (inactive). In addition, the slope in test [6] was 0.00724 (inactive). In addition, the compound was called inactive in test [7].
Turning to `COc1ccc(C(=O)NCCC(C)C)cc1S(=O)(=O)N1CCOCC1`, the cell count in test [1] worked out at 229. For the same compound, the inhibition was -32.8% (inactive) in test [1], 25.8% (inactive) in [3], 17.2% (inactive) in test [8] and 19.8% (inactive) in test [9]. Moreover, in test [2], the inhibition of aggregation is 0.6% (inactive). The figures for the nuclei count in test [2] and in test [3] were 66.7% and 109%, respectively. For the same compound, the fluorescence slope in test [4] is -0.355 (inactive). Moreover, the NADPH fluorescence slope in [5] was 6.5e-06 (inactive). Also, the slope in test [6] was 0.00454 (inactive). Further, the result in [7] was inactive.
For the compound `Cc1cc(C(=O)COC(=O)c2n[nH]c3ccccc23)c(C)n1C`, the cell count in [1] worked out at 377. Moreover, the inhibition in test [1] is 2.6% (inactive); in test [3], 12.4% (inactive); in test [8], 5.43% (inactive); in test [9] it was -24.2% (inactive). For the same compound, the inhibition of aggregation in test [2] is -0.6% (inactive). Besides, the results for the nuclei count in test [2] and in test [3] were 86.6% and 96.7%, respectively. Moreover, in test [4], the fluorescence slope is -0.445 (inactive). The NADPH fluorescence slope in [5] is -1.8e-05 (inactive). Moreover, the slope in [6] was 0.00398 (inactive). The compound was called inactive in [7].
In the case of `O=C(C1CCCO1)N1CCN(S(=O)(=O)c2ccccc2)CC1` (stereo unspecified), the cell count in test [1] is 328. Besides, the inhibition was 4% (inactive) in [1], -28.4% (inactive) in [3], 12.6% (inactive) in [8] and 12.9% (inactive) in test [9]. For the same compound, the inhibition of aggregation in test [2] is 3.2% (inactive). Moreover, the figures for the nuclei count in [2] and in test [3] were 86.5% and 102%, respectively. Moreover, the fluorescence slope in test [4] was -0.439 (inactive). The NADPH fluorescence slope in [5] was -8.1e-05 (inactive). Further, the slope in test [6] was 0.00532 (inactive). Besides, in test [7], the outcome was inactive.
Consider `COc1cccc(Nc2nnc(SCC(=O)N3CC(C)OC(C)C3)s2)c1` (stereo unspecified), for which the cell count in [1] amounted to 448. Besides, the inhibition in test [1] is 4.8% (inactive); in test [3] it was -19.6% (inactive); in test [8], -1.41% (inactive); in test [9], -10% (inactive). In [2], the inhibition of aggregation was 14.5% (inactive). The results for the nuclei count in test [2] and in test [3] were 73.5% and 117%, respectively. The fluorescence slope in test [4] was -0.409 (inactive). Besides, the NADPH fluorescence slope in test [5] was -9.2e-05 (inactive). In addition, in test [6], the slope is 0.00562 (inactive). In [7], the outcome was inactive.
For the compound `CCC(=O)Nc1ccc(NC(=O)c2ccccn2)cn1`, the cell count in test [1] was determined as 778. Also, the inhibition was -11% (inactive) in test [1], -9.1% (inactive) in test [3], -3% (inactive) in test [8] and 99.2% (active) in test [9]. Besides, the inhibition of aggregation in [2] was -6.5% (inactive). Moreover, the nuclei count in [2] worked out at 102%; in [3], 104%. The fluorescence slope in [4] was -0.402 (inactive). In test [5], the NADPH fluorescence slope is -5.9e-05 (inactive). Also, the slope in [6] is 0.00517 (inactive). The result in test [7] was inactive.
In the case of `COc1ccc(Cl)c(NC(=O)NCCN2CCN(c3ccccc3)CC2)c1`, in test [1], the cell count turned out to be 410. The inhibition in test [1] was 1.8% (inactive); in test [3], -12.8% (inactive); in test [8], 15.2% (inactive); in test [9], 23.5% (inactive). Besides, the inhibition of aggregation in [2] was 1% (inactive). Besides, the nuclei count came out at 99.5% in test [2] and 119% in [3]. Besides, the fluorescence slope in test [4] was -0.29 (inactive). Moreover, the NADPH fluorescence slope in test [5] was -1.7e-05 (inactive). The slope in test [6] was 0.00501 (inactive). For the same compound, the result in test [7] was inactive.
Take `Cc1ccc(C)c(CSc2nnc(CCN)o2)c1`: in [1], the cell count came to 431. For the same compound, the inhibition in [1] is -14.5% (inactive); in test [3], -41.1% (inactive); in test [8], 6.22% (inactive); in test [9], 10.2% (inactive). Moreover, the inhibition of aggregation in test [2] was 2.5% (inactive). Besides, the nuclei count in test [2] was found to be 65.3%; in [3], 103%. The fluorescence slope in [4] was -0.462 (inactive). Besides, the NADPH fluorescence slope in [5] was -9.3e-06 (inactive). In addition, in [6], the slope was 0.00535 (inactive). The call in [7] was inactive.
For `CCOC(=O)C1CCN(C(=O)Nc2ccc3nc(C)c(C)nc3c2)CC1`, the cell count in test [1] is 331. In addition, the inhibition in test [1] is 2% (inactive); in [3], -20.1% (inactive); in [8] it was 8.11% (inactive); in test [9], 5.19% (inactive). For the same compound, the inhibition of aggregation in test [2] was 26.1% (inactive). Also, the figures for the nuclei count in test [2] and in [3] were 84.8% and 90.9%, respectively. Also, the fluorescence slope in test [4] is -0.00743 (active). The NADPH fluorescence slope in [5] was -2.9e-06 (inactive). Further, the slope in test [6] was 0.00559 (inactive). In addition, in [7], the outcome was inactive.
Consider `COc1ccccc1-n1c(SCC(=O)NC(C)(C)C)nnc1-c1ccco1`, for which the cell count in test [1] came out at 662. The inhibition was -13.1% (inactive) in test [1], -53% (inactive) in test [3], 10.4% (inactive) in [8] and 15.6% (inactive) in test [9]. In test [2], the inhibition of aggregation is 6.2% (inactive). Moreover, the nuclei count is 87.8% in test [2] and 117% in test [3]. Besides, the fluorescence slope in test [4] is -0.504 (inactive). Further, in test [5], the NADPH fluorescence slope was -2.6e-05 (inactive). Further, in test [6], the slope was 0.0043 (inactive). The outcome in test [7] was inactive.
